Sampled rows, rich in hits. Any-hit rate of the full collection: about 4%.
GPR7 antagonist – antagonists of human GPR7 (neuropeptides B/W receptor 1). P48145. inhibition, % at 4.4 µM. GPR7-expressing cells, fluorescence antagonist assay. 1.1% of 290,000 active; in the data active = inhibition above about 16%, passing the limit was not always enough;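 note: cells stimulated with the agonist NPW; 0% = agonist with vehicle and 100% = vehicle without agonist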
Target sequence (P48145 whole entry, looked up): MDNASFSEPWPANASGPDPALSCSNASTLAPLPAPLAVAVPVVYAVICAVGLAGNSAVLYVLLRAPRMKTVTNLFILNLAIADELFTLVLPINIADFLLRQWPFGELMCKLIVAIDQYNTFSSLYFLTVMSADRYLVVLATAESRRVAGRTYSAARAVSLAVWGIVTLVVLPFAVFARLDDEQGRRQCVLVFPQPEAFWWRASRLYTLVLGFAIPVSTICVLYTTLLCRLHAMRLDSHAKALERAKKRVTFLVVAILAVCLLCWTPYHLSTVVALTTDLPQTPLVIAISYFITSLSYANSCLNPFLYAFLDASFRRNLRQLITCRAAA
TAAR1 antag – human TAAR1 antagonism. CHO RD-HGA16 TAAR1, Fluo-8 calcium fluorescence, antagonist. inhibition, % at 3 µM. 1.5% of 360,000 active. Q96RJ0;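 active = inhibition above a per-plate cutoff, the mean inhibition of test compounds on that plate plus 3 SD, cut at about 49% in these data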;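 note: 0% = DMSO plus EC80 beta-PEA response and 100% = DMSO alone without agonist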
Target sequence (Q96RJ0 whole entry, looked up): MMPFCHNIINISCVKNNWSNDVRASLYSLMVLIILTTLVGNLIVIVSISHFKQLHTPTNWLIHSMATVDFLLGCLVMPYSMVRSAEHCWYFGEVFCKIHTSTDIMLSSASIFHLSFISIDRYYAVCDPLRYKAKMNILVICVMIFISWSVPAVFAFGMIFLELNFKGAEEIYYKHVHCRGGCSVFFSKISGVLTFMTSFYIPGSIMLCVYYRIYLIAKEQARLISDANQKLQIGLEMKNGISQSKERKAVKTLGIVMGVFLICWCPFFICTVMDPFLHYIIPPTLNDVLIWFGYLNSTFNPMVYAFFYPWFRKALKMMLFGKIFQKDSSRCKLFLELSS
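test system = CHO RD-HGA16 cells bearing hTAAR1 | replication = singlicate | controls = DMSO-only wells and EC80 β-PEA-stimulated wells | reagent = EC80 β-phenethylamine stimulus | read-out basis = percent inhibition of PEA-evoked calcium signal, max/basal emission ratio | schedule = seeding 17-24 h prior, 75-min 37 °C, 30-min RT dye loading | signal = kinetic Fluo-8 calcium fluorescence measurement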
TAAR1 agonist – human TAAR1 agonism; Q96RJ0; CHO RD-HGA16 TAAR1, Fluo-8 calcium fluorescence; vehicle wells 0%, saturating PEA agonist 100%; activation, % at 3 µM; 0.99% of 360,000 active;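 active = activation above the mean activation of all test compounds in the run plus 3 SD, cut at about 38% in these data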
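Repeats: no replicates (n 1) | Material: CHO-derived RD-HGA16 cells with stable Gα16 and human TAAR1 | Technique: Kinetic Fluo-8 calcium fluorescence | Schedule: 17-24 h seeding, 75 min 37 °C dye, 30 min RT | Evaluation: % activation from peak over basal fluorescence ratio, DMSO-to-PEA scaled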
DAGLB inh – diacylglycerol lipase beta (human) inhibition; inhibition, % at 5.17 µM; HEK293T DAGLB membrane lysate, EnzChek fluorogenic substrate; 0.059% of 340,000 active; AID 504411; in the data active = inhibition above about 34%;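 note: 0% = enzyme with vehicle and 100% = wells lacking enzyme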
MPTP block – inhibitors of mitochondrial permeability transition pore | inhibition, % at 10 µM | isolated mouse mitochondria, Ca2+ swelling absorbance, 30 min | 1.4% of 360,000 active;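 active = inhibition of 50% or more, scaled per plate between neutral and stimulator controls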;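 note: 0% = DMSO wells given calcium and 100% = 1 mM EGTA wells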
Numbers without * were called inactive; nt = no result given.

SMILES | GPR7 antagonist | TAAR1 antag | TAAR1 agonist | DAGLB inh | MPTP block
CCC(=O)N1Cc2cc(C(=O)Nc3nccs3)nc(-c3cccc(-c4ccccc4OC)c3)c2[C@H]1CCO | nt | 57* | 14 | nt | -1
CCc1ccc(-c2cc(C(=O)N/N=C/c3ccco3)[nH]n2)cc1 | -10 | 12 | 4 | -2 | -1
Cc1nnc(SCC(=O)N2CCc3ccccc32)s1 | 16* | 2 | 4 | -3 | 0
O=C(NCCc1ccccc1)C1=COCCO1 | nt | 2 | 0 | -2 | 0
CCOC(=O)Cc1csc(NC(=O)/C=C/c2ccc(Br)o2)n1 | -6 | 49* | 9 | 7 | 4
O=C(Nc1nc(OCC(F)(F)F)cnc1/C=C\c1ccccc1)c1ccsc1 | nt | 57* | 1 | nt | 11
CC1(C)CSC(=NCCc2ccccc2)N1C(=O)c1ccc(C#N)cc1 | 20* | 4 | -1 | -7 | -1
CCOC(=O)c1sc2nc(CSc3ccccc3)nc(N3CCC(C(N)=O)CC3)c2c1C | -3 | 39 | 22 | -2 | -3
CCOC(=O)CSc1nc2ccc(NC(=O)CSc3nnnn3Cc3ccccc3)cc2s1 | 1 | 53* | 11 | -7 | 5
COc1cccc(=O)c2c(C)oc(C)c12 | 19* | -7 | 1 | -1 | -2
Cc1onc(-c2ccccc2)c1C(=O)N1CCN(C(=O)C(=O)c2cccc(C(F)(F)F)c2)CC1 | nt | 9 | 4 | nt | nt
CCNC(=O)C1CCCN(C(=O)c2ccc3c(c2)OCO3)CC1 (centres undefined) | nt | -17 | 1 | nt | 2
O=C(Nc1ccc(C(=O)N2CCCC2)cc1)c1ccccc1 | nt | -16 | 0 | -1 | 2
O=C(Cc1ccc(Cl)cc1)Nc1ccc(Br)cc1 | -7 | 32 | 40* | -1 | 8
COc1ccc(N(C)S(=O)(=O)c2cccc(C(=O)Nc3ccc4c(c3)OCCO4)c2)cc1 | 4 | 36 | 4 | -4 | 0
NC(=O)CCc1c[nH]c2ccccc12 | -3 | 7 | 3 | 2 | -4
O=c1[nH]c2cc([N+](=O)[O-])ccc2c2cc(Br)ccc12 | nt | 2 | -1 | 12 | 1
Cc1ccc(S(=O)(=O)CCC(=O)NCCN2C(=O)S/C(=C\c3ccccc3)C2=O)cc1 | -20 | 55* | 16 | -1 | 10
COc1ccc(NC(=O)Cc2ccccc2)cn1 | -4 | -29 | 4 | 0 | 0
CC(C)(C)OC(=O)NCc1ccc(CNC(=O)c2nc[nH]c2C(=O)NCc2ccc(CNC(=O)OC(C)(C)C)cc2)cc1 | nt | 43 | 8 | 3 | 1
CC(C)[C@@H]1CN=C(N)N1C[C@@H]1CCCN1C[C@H](C)N1C[C@@H](Cc2ccccc2)N(CCc2ccc(Cl)c(Cl)c2)C1=N | nt | nt | nt | 1 | -2
CCCCCCCCN1C(=O)[C@@H](CC(=O)N2CCN(C(=O)c3ccco3)CC2)C[C@@]2(C(=O)OC)C1=C[C@H](C1CCCC1)O[C@@H]2C | nt | -1 | -2 | nt | nt
Nc1nc(CN2CCCCCC2)nc(Nc2ccccc2)n1 | 0 | -17 | 6 | 1 | -1
CCN1CCN(c2ccc(S(=O)(=O)N3CCCCC3)cc2NC(=O)c2ccc([N+](=O)[O-])s2)CC1 | nt | -10 | 2 | 3 | 17
CCOC(=O)c1c(/N=C/c2cc([N+](=O)[O-])ccc2O)sc(C)c1C | 23* | 5 | 10 | 0 | 0
SMILES | GPR7 antagonist | TAAR1 antag | TAAR1 agonist | DAGLB inh | MPTP block
CCOc1ccc(C(=O)Cc2cc(OC)c(OC)cc2[N+](=O)[O-])cc1 | 2 | 63* | 42* | -1 | 2
O=C1NC[C@H](c2ccccc2)OC(=O)[C@@H](Cc2ccc(F)cc2)C/C=C\C[C@H]1CC(=O)N(CCO)Cc1ccccc1 | nt | 81* | 49* | 1 | -1
COc1ccc(OC)c(CCNC(=O)c2cccc(NC(=O)C3=C(C)OCCS3)c2)c1 | 21 | 57* | 10 | -1 | -1
CCCCN(CCCNC(=O)c1ccc2c(c1)NC(=O)CN2C)c1ccccc1 | nt | 2 | -2 | 1 | 0
O=C(CCC(=O)N1CCOCC1)NCCc1ccccc1 | nt | 63* | 39* | -1 | -2
COc1ccc(NC(=O)/C(Cl)=C(/Cl)S(=O)Cc2ccccc2)cn1 (centres undefined) | 40* | 74* | 41* | 8 | -1
CCOc1ccc(-n2c(-c3ccccc3)c[n+]3c2CCC3)cc1 | -16 | 16 | 16 | -1 | 0
CC(C)c1ccc(OCc2ccc(C(=O)N3CCN(c4ccccn4)CC3)cc2)cc1 | -10 | 57* | 8 | -6 | 4
O=S(=O)(/C(=C/c1ccc(C(F)(F)F)cc1)c1nc2ccccc2[nH]1)c1ccccc1 | 26* | 2 | 0 | 0 | 7
Cc1cc(C)cc(N(CC(=O)NCCSc2ccccn2)S(=O)(=O)c2ccccc2)c1 | -11 | 49* | 7 | -10 | 7
CN(Cc1ccc(OC(F)F)cc1)C(=O)c1cccc(S(=O)(=O)N2CCN(c3ccccc3)CC2)c1 | nt | 75* | 9 | 0 | 20
COc1cc2c(cc1OC)C(c1cccs1)N(C(=O)C(C)C)CC2 (centres undefined) | 18* | 10 | 2 | -2 | 3
COc1ccc(N2CCN(C(=O)Cn3cncn3)CC2)cc1 | -5 | -22 | 1 | -2 | -2
Cc1c(Cl)cccc1NC(=S)NCCc1ccccn1 | 7 | 2 | 5 | -1 | 0
OC[C@@H]1CN(Cc2cccc3ccccc23)C[C@H](n2cnc3c(NCc4ccco4)ncnc32)O1 | nt | 65* | 20 | nt | -2
CCCCN(C(=O)CC1CCCCC1)c1c(N)n(CCCC)c(=O)[nH]c1=O | nt | -14 | 0 | -7 | 0
CC(C)/C=C1\CC/C(=C\c2ccc(N(C)C)cc2)C1=O | -5 | 72* | 57* | -31 | 34
CCN(CC)S(=O)(=O)c1ccc(/C=C/C(=O)OCC(=O)Nc2cccnc2Cl)cc1 | nt | 49* | 17 | -2 | 1
FC(F)(F)c1cccc(Oc2nc(-c3ccccc3)nnc2C(F)(F)F)c1 | -12 | -8 | 15 | 1 | 1
O=C(c1nc2ccc(Cl)cn2c1CN1CCCC1)N1CCc2ccccc2C1 | 3 | -18 | 47* | 0 | 0
CN(Cc1ccc(C(F)(F)F)cc1)C(=O)C1CCC(=O)N(C2CC2)C1 (centres undefined) | -3 | -13 | 0 | -3 | 0
CC(C)c1ccc2c(c1)CCC1C(C)(CN)CCCC21C (centres undefined) | 26 | 6 | 39* | -2 | 5
O=C(c1cc(Cl)cc(Cl)c1)N1CCC(=O)N([C@H](COCc2ccccc2)Cc2ccccc2)CC1 | nt | 0 | -1 | nt | 0
